In ChEMBL document CHEMBL4706591, “Diphenyl triazine hybrids inhibit α-synuclein fibrillogenesis: Design, synthesis and in vitro efficacy studies” (Eur J Med Chem, 2020):
The source made the active and inactive calls. No cut-off for these calls is given here.

Experiments:
[1] = target: Alpha-synuclein (Homo sapiens) (UniProt P37840); test: Inhibition of recombinant alpha-synuclein (unknown origin) aggregation expressed in Escherichia coli BL21 (DE3) cells at 1:1 compound-protein molar ratio measured for every 30 mins in presence of ThT by spectrofluorometry
Procedure, shortened: (§1)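 Recombinant α-syn from E. coli BL21(DE3), extracted by osmotic shock, purified on DEAE-Sepharose with 50–500 mM NaCl gradient. Run at 37 °C; Ex 440/Em 485 nm read every 30 min after 30 s orbital shaking, until plateau. Four wells each. Each well fitted to a sigmoid giving t1/2, kapp = 1/τ, and tlag from lag/elongation intercept, then averaged; Student's t-test.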

[2] = target: Alpha-synuclein (Homo sapiens) (UniProt P37840); test: Inhibition of recombinant alpha-synuclein (unknown origin) aggregation expressed in Escherichia coli BL21 (DE3) cells assessed as final plateau fluorescence at 1:1 compound-protein molar ratio measured for every 30 mins in presence of ThT by spectrofluorometry relative to control; procedure, shortened: as §1
[3] = Aggregation property of the compound assessed as change in ThT fluorescence in presence of Thioflavin T; format: physicochemical; settings: 336 h; time 2 weeks
Procedure, shortened: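 Compound alone incubated with ThT without α-syn for over 2 weeks; ThT fluorescence monitored to exclude self-aggregation interference.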

[4] = target: Alpha-synuclein (Homo sapiens) (UniProt P37840); test: Inhibition of recombinant alpha-synuclein (unknown origin) aggregation expressed in Escherichia coli BL21 (DE3) cells assessed as elongation phase time at 1:1 compound-protein molar ratio measured for every 30 mins in presence of ThT by spectrofluorometry (reference value: 31.2 +/- 0.6 hrs); settings: dose 70.0 µM; procedure, shortened: as §1
[5] = target: Alpha-synuclein (Homo sapiens) (UniProt P37840); test: Inhibition of recombinant alpha-synuclein (unknown origin) aggregation expressed in Escherichia coli BL21 (DE3) cells assessed as lag time at 1:1 compound-protein molar ratio measured for every 30 mins in presence of ThT by spectrofluorometry (reference value: 15.1 +/- 0.9 hrs); procedure, shortened: as §1
[6] = target: Alpha-synuclein (Homo sapiens) (UniProt P37840); test: Inhibition of recombinant alpha-synuclein (unknown origin) aggregation expressed in Escherichia coli BL21 (DE3) cells assessed as apparent elongation rate constant at 1:1 compound-protein molar ratio measured for every 30 mins in presence of ThT by spectrofluorometry (reference value: 108.7 +/- 1.8 10^-3/hr); procedure, shortened: as §1
[7] = target: Alpha-synuclein (Homo sapiens) (UniProt P37840); test: Inhibition of recombinant alpha-synuclein (unknown origin) aggregation expressed in Escherichia coli BL21 (DE3) cells assessed as reduction in fluorescent labeled aggregates at 20 uM incubated for >=66 hrs by ThT dye based inverted fluorescence microscopic analysis; settings: time hrs >=66
Procedure, shortened: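 After the ThT kinetic run (about 66 h), 10 µL of control or compound-incubated α-syn mixed with 20 µM ThT was placed on a glass slide under a coverslip. Imaged on an inverted fluorescence microscope, FITC filter, 100× oil objective, with constant laser power and intensity.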

[8] = target: Alpha-synuclein (Homo sapiens) (UniProt P37840); test: Disruption of recombinant preformed alpha-synuclein (unknown origin) aggregation expressed in Escherichia coli BL21 (DE3) at 20 uM incubated for 5 days by ThT dye based inverted fluorescence microscopic analysis; settings: time 5.0 day
Procedure, shortened: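 Preformed α-syn aggregates incubated with compound at 1:1 molar ratio at 37 °C for 5 days, without ThT, in a sealed plate, one well each. Samples then stained with ThT and imaged on an inverted fluorescence microscope through a FITC filter with constant imaging parameters.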

MEF [9] = test: Cytotoxicity against mouse MEF cells at 10 uM incubated for 24 hrs by MTT assay; format: cell-based
Procedure, shortened: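 MEF cells grown in DMEM with 10% FBS and 1% penicillin-streptomycin to about 80% confluency. Cells trypsinized, plated, and left 24 h at 37 °C in humidified CO2. Compound added at 10 µM in triplicate with DMSO vehicle control, 24 h. MTT 0.5 mg/mL for 4 h in dark, formazan dissolved in DMSO, absorbance read at 570 nm. Mean ± SEM of three independent replicates.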

MEF [10] = test: Cytotoxicity against mouse MEF cells at 10 uM incubated for 24 hrs in presence of aggregated alpha-synuclein by MTT assay; format: cell-based
Procedure, shortened: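 MEF cells cultured and plated as for the compound-only cytotoxicity assay. Cells treated in triplicate for 24 h with monomeric α-syn, aggregated α-syn, or α-syn aggregated in presence of compound at 1:1. Viability read by MTT (0.5 mg/mL, 4 h, 570 nm). Mean ± SEM, three replicates; Student's t-test, p<0.05.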

[11] = Solubility of the compound in sodium phosphate buffer at pH 7.4; format: physicochemical

| Compound | inhibition [1] | inhibition [2] [%] | Activity [3] | T1/2 [4] [h] | Tlag [5] [h] | Kapp [6] | inhibition [7] | inhibition [8] | solubility [11] | Activity (MEF [9]) | Activity (MEF [10]) |
| --- | --- | --- | --- | --- | --- | --- | --- | --- | --- | --- | --- |
| CC(=O)Nc1ccc(S(=O)(=O)N2CCN(C(=O)CSc3nnc(-c4ccccc4)c(-c4ccccc4)n3)CC2)cc1 | Active | > 50 | Not Active | 27.5 | 14.6 | 86.6 10^-3/hr | Active | Active | Insoluble | Non-Toxic | Non-Toxic |
| CC(=O)Nc1ccc(S(=O)(=O)N2CCN(C(=O)CSc3nnc(-c4ccccc4)c(-c4ccccc4)n3)CC2)cc1F | Active | > 50 | Not Active | 28.1 | 14.9 | 121 10^-3/hr | Active | Active | Insoluble | Non-Toxic | Toxic |
| O=C(CSc1nnc(-c2ccccc2)c(-c2ccccc2)n1)N1CCN(S(=O)(=O)c2ccccc2[N+](=O)[O-])CC1 | Active | < 40 | Not Active | 29.1 | 15.3 | 123 10^-3/hr | – | – | Insoluble | – | – |

Further lines, with some results ahead:

| inhibition [1] | inhibition [2] [%] | Activity [3] | T1/2 [4] [h] | Tlag [5] [h] | Kapp [6] | inhibition [7] | inhibition [8] | solubility [11] | Compound | Activity (MEF [9]) | Activity (MEF [10]) |
| --- | --- | --- | --- | --- | --- | --- | --- | --- | --- | --- | --- |
| Active | > 50 | Not Active | 28.2 | 15.9 | 128 10^-3/hr | Active | Active | Insoluble | O=C(CSc1nnc(-c2ccccc2)c(-c2ccccc2)n1)N1CCN(c2ccnc3cc(Cl)ccc23)CC1 | Non-Toxic | Toxic |
| Active | – | Not Active | 30.4 | 13.9 | 122 10^-3/hr | – | – | Insoluble | O=C(CSc1nnc(-c2ccccc2)c(-c2ccccc2)n1)N1CCN(S(=O)(=O)c2ccc(Cl)cc2Cl)CC1 | – | – |
| Active | – | Not Active | 30 | 16.1 | 116 10^-3/hr | – | – | Insoluble | O=C(CSc1nnc(-c2ccccc2)c(-c2ccccc2)n1)N1CCN(S(=O)(=O)c2ccc3ccccc3c2)CC1 | – | – |
| Active | < 40 | Not Active | 27 | 14.4 | 120 10^-3/hr | Active | inactive | Insoluble | O=C(CSc1nnc(-c2ccccc2)c(-c2ccccc2)n1)N1CCN(S(=O)(=O)c2ccc(Br)cc2)CC1 | Non-Toxic | Non-Toxic |
| Active | < 40 | Not Active | 29.4 | 14.1 | 118 10^-3/hr | – | – | Insoluble | Cc1ccc(S(=O)(=O)N2CCN(C(=O)CSc3nnc(-c4ccccc4)c(-c4ccccc4)n3)CC2)cc1 | – | – |
